The source made the active and inactive calls. No cut-off for these calls is given here.
Columns and labels:
[1] = target: T1, Serine/threonine-protein kinase Chk1 (Homo sapiens, UniProt O14757); assay: Inhibition of Chk1 (unknown origin) by luminescent ADP-Glo assay
T1 sequence (O14757 whole entry): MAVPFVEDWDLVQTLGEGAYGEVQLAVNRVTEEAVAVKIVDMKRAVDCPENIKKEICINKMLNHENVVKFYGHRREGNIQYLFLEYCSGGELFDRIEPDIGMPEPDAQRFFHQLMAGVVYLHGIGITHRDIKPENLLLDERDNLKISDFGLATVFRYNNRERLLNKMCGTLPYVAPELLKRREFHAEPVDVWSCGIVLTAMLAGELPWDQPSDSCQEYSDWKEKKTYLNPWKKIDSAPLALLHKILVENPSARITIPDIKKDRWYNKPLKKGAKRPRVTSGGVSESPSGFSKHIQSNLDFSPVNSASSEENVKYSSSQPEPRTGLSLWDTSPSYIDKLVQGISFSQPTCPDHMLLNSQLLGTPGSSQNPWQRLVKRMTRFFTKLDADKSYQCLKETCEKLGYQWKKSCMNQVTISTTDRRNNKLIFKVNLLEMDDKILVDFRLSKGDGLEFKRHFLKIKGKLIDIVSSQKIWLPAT

RPMI8266 [2] = assay: Cytotoxicity against human […] cells at 100 nM after 72 hrs by MTS assay; type: functional, cell-based
How it was run: (§1)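 RPMI 8226 myeloma cells were seeded at 5 × 10³ cells per well in 100 µL. They were treated with Chk1 inhibitor at 100 nM, with melphalan (1, 3 and 10 µM), or with both, for 72 h. MTS was then added at 0.5 mg/mL final for 2–4 h to read growth.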

RPMI8266 [3] = assay: Potentiation of melphalan-induced cytotoxicity against human […] cells at 100 nM after 72 hrs by MTS assay; type: functional, cell-based; how it was run: as §1
Protein kinase C (PKC) = assay: Inhibition of PKC (unknown origin) by Z'-LYTETM kinase assay; set-up: species or system Homo sapiens
Homo sapiens [4] = species on record: Homo sapiens; assay: Selectivity index, ratio of IC50 for Aurora A (unknown origin) to IC50 for Chk1 (unknown origin)
Aurora kinase A = target: T2, Aurora kinase A (Homo sapiens, UniProt O14965); assay: Inhibition of Aurora A (unknown origin) expressed in Escherichia coli by ZLYTETM assay
T2 sequence (O14965 whole entry): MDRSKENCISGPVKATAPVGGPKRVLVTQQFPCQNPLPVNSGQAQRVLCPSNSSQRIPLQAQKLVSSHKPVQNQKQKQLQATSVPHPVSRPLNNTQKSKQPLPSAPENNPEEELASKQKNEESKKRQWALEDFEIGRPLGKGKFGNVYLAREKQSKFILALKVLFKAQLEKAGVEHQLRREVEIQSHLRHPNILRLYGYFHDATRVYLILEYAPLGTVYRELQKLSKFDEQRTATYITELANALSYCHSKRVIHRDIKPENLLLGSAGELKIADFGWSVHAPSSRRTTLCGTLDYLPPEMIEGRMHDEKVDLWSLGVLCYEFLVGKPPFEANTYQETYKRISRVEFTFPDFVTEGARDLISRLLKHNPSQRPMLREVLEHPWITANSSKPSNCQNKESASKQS
How it was run: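 Z'-LYTE kinase assay. Aurora A was recombinant protein expressed in E. coli. Compounds were first tested at 1 µg/mL final. Those giving more than 40% inhibition were taken further, with IC50 reported.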

Homo sapiens [5] = species on record: Homo sapiens; assay: Selectivity index, ratio of IC50 for PKC (unknown origin) to IC50 for Chk1 (unknown origin)
CDK2/Cyclin A2 = CDK2/Cyclin A2 (Homo sapiens, UniProt P24941); assay: Inhibition of CDK2/cyclin A (unknown origin) by HTRF kinase assay; type: protein-complex assay
How it was run: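 CDK2/cyclin A was purchased enzyme, tested with an HTRF kinase assay kit. Compounds were first screened at 1 µg/mL final, and those giving more than 40% inhibition were taken forward to IC50.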

Homo sapiens [6] = species on record: Homo sapiens; assay: Selectivity index, ratio of IC50 for CDK2/cyclinA (unknown origin) to IC50 for Chk1 (unknown origin)

SMILES | IC50 [1] [nM] | IC50 (Protein kinase C (PKC)) [nM] | Ratio IC50 (Homo sapiens [4]) | IC50 (Aurora kinase A) [nM] | Ratio IC50 (Homo sapiens [5]) | IC50 (CDK2/Cyclin A2) [nM] | Ratio IC50 (Homo sapiens [6]) | other results
O=c1[nH]c2sc(Br)cc2c(NC2CCNC2)c1-c1nc2ccccc2[nH]1 (stereo not given) | 15.3 | – | – | – | – | – | – | –
O=c1[nH]c2sccc2c(NC2CCCCC2)c1-c1nc2ccccc2[nH]1 | > 10000 | – | – | – | – | – | – | –
O=c1[nH]c2sccc2c(N2CCCCC2)c1-c1nc2ccccc2[nH]1 | > 10000 | – | – | – | – | – | – | –
O=c1[nH]c2sccc2c(NC2CCNCC2)c1-c1nc2ccccc2[nH]1 | 9.94 | – | – | – | – | – | – | –
NCCNc1c(-c2nc3ccccc3[nH]2)c(=O)[nH]c2sccc12 | > 10000 | – | – | – | – | – | – | –
NC(=O)Nc1cc(-c2cccc(F)c2)sc1C(=O)N[C@H]1CCCNC1 | – | – | – | – | – | – | – | Activity (RPMI8266 [2]): inactive; Activity (RPMI8266 [3]): Active
O=c1[nH]c2sccc2c(N2CCC(CO)CC2)c1-c1nc2ccccc2[nH]1 | > 10000 | – | – | – | – | – | – | –
O=c1[nH]c2sccc2c(NCC2CCNCC2)c1-c1nc2ccccc2[nH]1 | 116 | – | – | – | – | – | – | –
Cc1cc2c(NC3CCCNC3)c(-c3nc4ccccc4[nH]3)c(=O)[nH]c2s1 (stereo not given) | 9.84 | – | – | – | – | – | – | –
O=c1[nH]c2sc(Cl)cc2c(NC2CCCNC2)c1-c1nc2ccccc2[nH]1 (stereo not given) | 4.05 | 168.89 | > 20 | 1050 | > 20 | 334 | > 20 | Activity (RPMI8266 [2]): inactive; Activity (RPMI8266 [3]): Active
O=c1[nH]c2ccsc2c(NC2CCCNC2)c1-c1nc2ccccc2[nH]1 (stereo not given) | 7.54 | 814.06 | > 20 | 202 | > 20 | 256 | > 20 | –
O=c1[nH]c2sc(Cl)cc2c(N[C@H]2CCCNC2)c1-c1nc2ccccc2[nH]1 | 3.53 | – | – | – | – | – | – | –
O=c1[nH]c2sccc2c(NC2CCNC2)c1-c1nc2ccccc2[nH]1 (stereo not given) | 47.5 | – | – | – | – | – | – | –
O=c1[nH]c2sccc2c(N2CCOCC2)c1-c1nc2ccccc2[nH]1 | > 10000 | – | – | – | – | – | – | –
O=c1[nH]c2sc(Cl)cc2c(NC2CCNC2)c1-c1nc2ccccc2[nH]1 (stereo not given) | 41 | – | – | – | – | – | – | –
O=c1[nH]c2sc(Cl)cc2c(NC2CN3CCC2CC3)c1-c1nc2ccccc2[nH]1 (stereo not given) | 6.23 | 2018.88 | > 20 | > 10000 | 100 | 3190 | 100 | Activity (RPMI8266 [2]): inactive; Activity (RPMI8266 [3]): Active
COc1ccc2[nH]c(-c3c(NC4CN5CCC4CC5)c4cc(Cl)sc4[nH]c3=O)nc2c1 (stereo not given) | 5.36 | 8186.03 | > 20 | 1400 | 100 | 4300 | 100 | –
CN(C)CCNc1c(-c2nc3ccccc3[nH]2)c(=O)[nH]c2sccc12 | 178 | – | – | – | – | – | – | –
O=c1[nH]c2sccc2c(NC2CCCNC2)c1-c1nc2ccccc2[nH]1 (stereo not given) | 15.6 | 695.85 | > 20 | 791 | > 20 | 849 | > 20 | –
O=c1[nH]c2sccc2c(N[C@H]2CCCNC2)c1-c1nc2ccccc2[nH]1 | 5.22 | 522.51 | > 20 | 495 | > 20 | 852 | > 20 | –
O=c1[nH]c2sccc2c(NCCO)c1-c1nc2ccccc2[nH]1 | > 10000 | – | – | – | – | – | – | –
O=c1[nH]c2sc(Br)cc2c(NC2CCCNC2)c1-c1nc2ccccc2[nH]1 (stereo not given) | 4.83 | 392.71 | > 20 | 1590 | > 20 | 246 | > 20 | –
COc1ccc2[nH]c(-c3c(N[C@H]4CCCNC4)c4cc(Cl)sc4[nH]c3=O)nc2c1 | 2.33 | 204.48 | > 20 | 328 | > 20 | 393 | > 20 | Activity (RPMI8266 [2]): inactive; Activity (RPMI8266 [3]): Active
O=c1[nH]c2sccc2c(NC2CN3CCC2CC3)c1-c1nc2ccccc2[nH]1 (stereo not given) | 14 | 1001.81 | > 20 | > 10000 | 100 | 1630 | 100 | –
COC(=O)CCNc1c(-c2nc3ccccc3[nH]2)c(=O)[nH]c2sccc12 | > 10000 | – | – | – | – | – | – | –
Cc1cc2c(NC3CCNC3)c(-c3nc4ccccc4[nH]3)c(=O)[nH]c2s1 (stereo not given) | 23.2 | – | – | – | – | – | – | –
O=c1[nH]c2ccsc2c(NC2CCNC2)c1-c1nc2ccccc2[nH]1 (stereo not given) | 24.7 | – | – | – | – | – | – | –
O=c1[nH]c2sccc2c(NCCN2CCOCC2)c1-c1nc2ccccc2[nH]1 | > 10000 | – | – | – | – | – | – | –
CNCCNc1c(-c2nc3ccccc3[nH]2)c(=O)[nH]c2sccc12 | > 10000 | – | – | – | – | – | – | –
